From publication PMC4394042 (Cell reports, 2015)

How the values were obtained:
[1] = test system: Gli2FL nuclear accumulation; assay: Western blot of nuclear full length Gli2 in SAG-stimulated NIH3T3 cells; type: cell-based; conditions: SAG 100 nM 1.5 h; Egm 10 μM, FSK 30 μM
Summary of the method: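 NIH3T3 cells were left unstimulated or stimulated with SAG (100 nM, 1.5 h), alone or with test compound (10 μM) or forskolin (30 μM), then fractionated. Full-length Gli2 was blotted in nuclear (Lamin-A/C control, n = 4) and whole-cell (α-tubulin control, n = 2) fractions. Output was the ratio of normalized nuclear to normalized whole-cell Gli2.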

21 phosphatases = assay: Counter-screen, phosphatase panel
[2] = test system: Hh signaling (Shh-Light2 cells); assay: Gli-luciferase reporter in Shh-Light2 cells stimulated with Shh; type: cell-based, mouse; conditions: for Shh-responsive Gli-luciferase reporter activity: stimulated with Shh conditioned medium, significant starting at 1 μM
Summary of the method: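 Mouse Shh-Light2 Gli-responsive luciferase reporter cells were stimulated with Shh conditioned medium and then treated with increasing concentrations of test compound. Luciferase output was read as relative luciferase units (RLU), n = 4 per condition, reported as mean ± SEM with p-values.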

[3] = test system: Hh-target gene Patched (Ptc)-1 expression; assay: Whole-mount in situ hybridization for Ptc1 in zebrafish embryos; type: in vivo; conditions: 1 μM; 12 hpf and 48 hpf
[4] = test system: Hh signaling (Shh-Light2 cells); assay: Gli-Luc reporter stimulated with Smo agonist purmorphamine; type: cell-based, mouse; conditions: purmorphamine 3 μM; significant starting at 0.5 μM
PDE3A = PDE3A (Homo sapiens, UniProt Q14432); assay: PDE dose-response assay, PDE3A; type: biochemical
Sequence of PDE3A (Q14432 whole entry, species assumed): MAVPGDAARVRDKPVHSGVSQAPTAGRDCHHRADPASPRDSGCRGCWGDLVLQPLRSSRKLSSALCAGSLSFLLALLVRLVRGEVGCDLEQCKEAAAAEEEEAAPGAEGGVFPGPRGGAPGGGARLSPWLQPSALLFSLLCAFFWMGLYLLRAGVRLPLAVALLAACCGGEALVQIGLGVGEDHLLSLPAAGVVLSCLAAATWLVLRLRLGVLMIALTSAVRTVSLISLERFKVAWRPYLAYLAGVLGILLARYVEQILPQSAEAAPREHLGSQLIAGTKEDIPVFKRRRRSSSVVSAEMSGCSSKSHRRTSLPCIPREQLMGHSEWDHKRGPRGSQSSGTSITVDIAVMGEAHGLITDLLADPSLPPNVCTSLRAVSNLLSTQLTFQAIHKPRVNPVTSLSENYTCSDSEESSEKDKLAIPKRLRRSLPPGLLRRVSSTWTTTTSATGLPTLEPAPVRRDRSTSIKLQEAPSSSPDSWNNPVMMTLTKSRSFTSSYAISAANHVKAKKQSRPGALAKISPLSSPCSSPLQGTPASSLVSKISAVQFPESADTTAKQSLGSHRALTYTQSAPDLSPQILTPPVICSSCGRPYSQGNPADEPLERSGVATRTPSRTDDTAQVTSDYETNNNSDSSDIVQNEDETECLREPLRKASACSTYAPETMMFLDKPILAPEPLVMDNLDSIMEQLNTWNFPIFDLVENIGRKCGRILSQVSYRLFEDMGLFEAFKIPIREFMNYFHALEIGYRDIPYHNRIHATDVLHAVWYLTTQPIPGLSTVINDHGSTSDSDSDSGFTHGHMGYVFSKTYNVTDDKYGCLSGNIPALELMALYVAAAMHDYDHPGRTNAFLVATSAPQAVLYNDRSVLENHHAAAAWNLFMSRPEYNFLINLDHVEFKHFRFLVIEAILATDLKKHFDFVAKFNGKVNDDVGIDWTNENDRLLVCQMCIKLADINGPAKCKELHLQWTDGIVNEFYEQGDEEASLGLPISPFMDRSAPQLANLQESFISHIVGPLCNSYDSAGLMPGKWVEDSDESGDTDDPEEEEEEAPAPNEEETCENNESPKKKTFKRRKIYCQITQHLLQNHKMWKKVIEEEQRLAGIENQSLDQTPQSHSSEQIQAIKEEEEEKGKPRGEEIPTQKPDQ

[5] = test system: primary cilium of NIH3T3 cells; assay: Cilium structure and IFT88 in NIH3T3 cells; type: cell-based
[6] = test system: Hh signaling in Sufu-/- MEFs; assay: Gli1 and Ptc1 mRNA transcripts in Sufu-/- mouse embryonic fibroblasts; type: cell-based; conditions: 10 μM, normalized to GAPDH
[7] = test system: PDE4D3-induced Hh signaling (Shh-Light2 cells); assay: Hh reporter activity in Shh-Light2 cells transfected with PDE4D3; type: cell-based, mouse; conditions: 5 μM
Summary of the method: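 Hh reporter cells were transiently transfected with wild-type PDE4D3, dominant-negative PDE4D3 or empty pCS2 vector as control. Wild-type transfectants received 5 μM test compound. Reporter activity is reported as mean ± SEM and compared with vector control or untreated wild-type transfectants.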

[8] = test system: Gli2-driven Gli-Luc activity; assay: Gli-Luc activity in cells transiently overexpressing Gli2; type: cell-based; conditions: transient Gli2 overexpression
PDE4D3 = PDE4D3 (Homo sapiens, UniProt Q08499); assay: PDE dose-response assay, PDE4D3; type: biochemical
Sequence of PDE4D3 (Q08499 1-673 isoform Q08499-2): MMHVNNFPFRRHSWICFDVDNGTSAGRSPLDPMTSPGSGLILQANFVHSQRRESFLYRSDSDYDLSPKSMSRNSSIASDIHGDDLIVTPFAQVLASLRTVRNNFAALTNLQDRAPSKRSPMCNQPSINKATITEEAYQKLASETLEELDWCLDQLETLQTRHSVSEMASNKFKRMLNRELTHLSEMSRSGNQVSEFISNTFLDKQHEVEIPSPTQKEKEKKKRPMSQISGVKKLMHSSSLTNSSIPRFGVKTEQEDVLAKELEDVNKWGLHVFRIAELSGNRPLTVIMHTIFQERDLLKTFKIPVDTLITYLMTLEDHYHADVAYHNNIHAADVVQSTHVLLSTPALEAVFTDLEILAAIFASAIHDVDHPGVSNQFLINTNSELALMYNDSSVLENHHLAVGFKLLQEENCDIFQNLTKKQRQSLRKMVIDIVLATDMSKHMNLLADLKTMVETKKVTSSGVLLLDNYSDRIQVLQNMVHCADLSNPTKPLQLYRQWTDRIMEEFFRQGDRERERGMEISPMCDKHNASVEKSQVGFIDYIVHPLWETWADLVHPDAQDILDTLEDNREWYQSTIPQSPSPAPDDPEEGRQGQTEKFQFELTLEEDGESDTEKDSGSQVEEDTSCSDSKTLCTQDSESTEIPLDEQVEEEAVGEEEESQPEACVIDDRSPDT

PDE super-family members = assay: In vitro PDE activity screen across PDE super-family members; type: biochemical; conditions: 20 μM; PDE4D3 and three other members
PDE10A2 = PDE10A2 (Homo sapiens, UniProt Q9Y233); assay: PDE dose-response assay, PDE10A2; type: biochemical
Sequence of PDE10A2 (Q9Y233 267-1055, species assumed): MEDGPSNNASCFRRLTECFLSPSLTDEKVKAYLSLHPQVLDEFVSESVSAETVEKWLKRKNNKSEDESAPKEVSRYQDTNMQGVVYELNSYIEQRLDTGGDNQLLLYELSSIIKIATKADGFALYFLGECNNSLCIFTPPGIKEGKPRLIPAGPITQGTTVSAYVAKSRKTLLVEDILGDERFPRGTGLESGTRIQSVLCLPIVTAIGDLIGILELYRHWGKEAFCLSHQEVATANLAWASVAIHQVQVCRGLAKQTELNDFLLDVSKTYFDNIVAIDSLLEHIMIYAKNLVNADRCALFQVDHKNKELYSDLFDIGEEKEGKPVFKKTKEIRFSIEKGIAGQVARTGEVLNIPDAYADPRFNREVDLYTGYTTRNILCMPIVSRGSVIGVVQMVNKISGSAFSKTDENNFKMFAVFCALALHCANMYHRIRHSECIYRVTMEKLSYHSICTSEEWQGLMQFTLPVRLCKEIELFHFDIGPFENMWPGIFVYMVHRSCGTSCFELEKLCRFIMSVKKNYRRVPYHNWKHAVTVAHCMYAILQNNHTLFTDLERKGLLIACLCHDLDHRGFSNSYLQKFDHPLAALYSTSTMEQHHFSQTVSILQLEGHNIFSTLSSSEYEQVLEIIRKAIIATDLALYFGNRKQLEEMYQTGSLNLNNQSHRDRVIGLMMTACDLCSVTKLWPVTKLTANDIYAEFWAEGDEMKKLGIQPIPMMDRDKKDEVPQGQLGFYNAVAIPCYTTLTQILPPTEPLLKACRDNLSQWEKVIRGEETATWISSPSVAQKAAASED

PKA [9] = assay: Western blot of phospho-T197-PKA in NIH3T3 whole cell lysates; type: cell-based; conditions: SAG 20 nM plus 5 μM compound
Summary of the method: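 NIH3T3 cells were left unstimulated or treated with SAG (20 nM), with or without test compound (5 μM). Whole-cell lysates were immunoblotted for phospho-T197 PKA catalytic subunit, with α-tubulin as loading control.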

[10] = test system: BMP (Bone Morphogenic Protein) signaling; assay: BMP developmental signaling pathway test; type: cell-based
442 kinases = assay: Counter-screen, kinase panel
[11] = test system: Gli2 ciliary localization in MEFs; assay: Gli2 trafficking to primary cilium in SAG-stimulated MEFs; type: cell-based, mouse; conditions: co-treatment SAG 20 nM and 5 μM compound
PKA [12] = assay: Immunostaining of phospho-T197-PKA in NIH3T3 cells; type: cell-based; conditions: SAG 20 nM plus 5 μM compound
PDE11A4 = PDE11A4 (Homo sapiens, UniProt Q9HCR9); assay: PDE dose-response assay, PDE11A4; type: biochemical
Sequence of PDE11A4 (Q9HCR9 whole entry, species assumed): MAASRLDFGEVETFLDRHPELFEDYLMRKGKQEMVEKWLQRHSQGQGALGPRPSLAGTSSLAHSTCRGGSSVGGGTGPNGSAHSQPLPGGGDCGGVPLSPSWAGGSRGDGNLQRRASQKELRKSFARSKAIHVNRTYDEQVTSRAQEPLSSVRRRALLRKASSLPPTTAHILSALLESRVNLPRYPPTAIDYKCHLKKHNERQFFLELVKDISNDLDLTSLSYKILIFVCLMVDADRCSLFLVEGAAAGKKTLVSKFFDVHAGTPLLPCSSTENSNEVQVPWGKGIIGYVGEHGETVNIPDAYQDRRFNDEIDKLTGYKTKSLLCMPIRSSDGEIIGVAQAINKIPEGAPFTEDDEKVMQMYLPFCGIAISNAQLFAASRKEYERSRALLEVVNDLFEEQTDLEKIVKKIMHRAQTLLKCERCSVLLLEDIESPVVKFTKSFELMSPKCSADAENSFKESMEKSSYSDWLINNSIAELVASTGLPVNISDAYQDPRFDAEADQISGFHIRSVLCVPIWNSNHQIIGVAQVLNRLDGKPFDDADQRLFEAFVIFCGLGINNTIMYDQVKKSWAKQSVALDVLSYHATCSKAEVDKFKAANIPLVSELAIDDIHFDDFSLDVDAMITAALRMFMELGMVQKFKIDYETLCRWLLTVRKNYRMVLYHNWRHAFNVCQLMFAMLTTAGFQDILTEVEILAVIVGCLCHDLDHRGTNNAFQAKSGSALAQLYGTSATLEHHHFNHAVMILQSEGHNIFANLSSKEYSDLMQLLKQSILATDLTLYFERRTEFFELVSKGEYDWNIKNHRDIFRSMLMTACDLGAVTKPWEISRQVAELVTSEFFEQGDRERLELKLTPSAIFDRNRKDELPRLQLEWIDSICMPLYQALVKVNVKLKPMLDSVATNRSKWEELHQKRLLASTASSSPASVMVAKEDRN

Smo = Smo (Homo sapiens, UniProt Q99835); type: binding; conditions: 5 nM BODIPY-cyclopamine; concentrations up to 10 μM
Sequence of Smo (Q99835 28-787): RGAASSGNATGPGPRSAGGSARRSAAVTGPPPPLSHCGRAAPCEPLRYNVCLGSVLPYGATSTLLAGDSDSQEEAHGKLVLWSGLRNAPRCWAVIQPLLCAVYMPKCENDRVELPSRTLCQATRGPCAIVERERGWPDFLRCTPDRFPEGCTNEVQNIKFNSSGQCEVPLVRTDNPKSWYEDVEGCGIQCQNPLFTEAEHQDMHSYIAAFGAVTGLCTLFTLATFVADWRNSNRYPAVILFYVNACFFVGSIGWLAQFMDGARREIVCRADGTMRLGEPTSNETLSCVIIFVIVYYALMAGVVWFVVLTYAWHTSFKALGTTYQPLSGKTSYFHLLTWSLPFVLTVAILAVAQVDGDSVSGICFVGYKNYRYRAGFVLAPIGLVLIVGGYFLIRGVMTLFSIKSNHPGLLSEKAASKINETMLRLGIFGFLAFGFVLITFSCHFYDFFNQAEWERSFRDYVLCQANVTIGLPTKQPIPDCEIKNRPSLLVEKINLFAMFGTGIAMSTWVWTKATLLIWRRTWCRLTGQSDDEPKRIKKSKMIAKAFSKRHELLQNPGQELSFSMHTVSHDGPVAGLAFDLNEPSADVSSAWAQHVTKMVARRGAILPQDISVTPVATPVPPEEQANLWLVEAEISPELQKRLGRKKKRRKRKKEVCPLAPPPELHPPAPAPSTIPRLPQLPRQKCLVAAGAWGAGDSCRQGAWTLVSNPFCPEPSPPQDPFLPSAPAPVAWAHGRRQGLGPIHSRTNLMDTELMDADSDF

[13] = test system: Gli3FL to Gli3R processing; assay: Western blot of Gli3 processing in SAG-stimulated C3H10T1/2 cells; type: cell-based; conditions: SAG 100 nM 24 h; Egm 10 μM, FSK 30 μM
Summary of the method: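 C3H10T1/2 cells were left unstimulated or stimulated with SAG (100 nM, 24 h), alone or with test compound (10 μM) or forskolin (30 μM). Whole-cell lysates were immunoblotted for full-length and repressor Gli3, with α-tubulin as loading control and infrared detection; n = 3.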

SMILES: C=C(C)Cn1c(SCC(=O)c2cccs2)nc2sc3c(c2c1=O)CCCC3 [eggmanone, 3-(2-methylallyl)-2-((2-oxo-2-(thiophen-2-yl)ethyl)thio)-5,6,7,8-tetrahydrobenzo[4,5]thieno[2,3-d]pyrimidine-4(3H)-one]
- nuclear accumulation of Gli2FL [1]: inhibited
- inhibition of phosphatases in panel (21 phosphatases): ≤ 50%
- Shh-responsive Gli-luciferase reporter activity [2]: inhibited Hh-inducible Gli-responsive luciferase (Gli-Luc) activity in a dose-dependent manner
- Ptc1 expression in adaxial cells, pectoral fin fields and somites [3]: abrogation of the Hh-target gene Patched (Ptc)-1 expression
- purmorphamine-induced Gli-Luc reporter activity [4]: inhibited purmorphamine-induced (3 μM) Gli-Luc reporter activity in a dose-dependent manner
- IC50 (PDE3A): 3 µM
- ciliary transport protein IFT88 [5]: remained intact
- cilium structure (Arl13b staining) [5]: unaffected
- Gli1 transcription level [6]: significantly reduced
- Ptc1 transcription level [6]: significantly reduced
- Hh reporter activity induced by wild type PDE4D3 overexpression [7]: abolished
- Gli-Luc activity in cells overexpressing Gli2 [8]: retained Gli-Luc activity
- IC50 (PDE4D3): 0.072 µM
- selectivity for PDE4D3 over other PDEs (PDE4D3; versus PDE3A, PDE10A2, PDE11A4): 40- to 50 fold
- inhibition of PDE activity (PDE super-family members): ≥ 50%
- IC50 (PDE10A2): 3.05 µM
- p-PKA levels in whole cell lysates (PKA [9]): no significant increase
- effect on BMP signaling [10]: not perturbed
- inhibition of kinases in panel (442 kinases): ≤ 50%
- Gli2 localization to primary cilium [11]: properly localized to the proximal tip of the cilium
- phospho-T197-PKA at base of primary cilium / basal body (PKA [12]): significant increase in PKA activity at the base of the primary cilium
- IC50 (PDE11A4): 4.08 µM
- competition for Smo binding with BODIPY-cyclopamine (Smo): failed to compete
- Gli3R formation [13]: restored Gli3R formation

SMILES: COc1ccc(C2CNC(=O)C2)cc1OC1CCCC1 (stereo not drawn) [rolipram]
- potency in Gli-Luc reporter assay relative to eggmanone ([2]; stimulated with Shh): lower potency than eggmanone
- Shh-responsive Gli-luciferase reporter activity [2]: did reduce Hh signaling levels

SMILES: CC1=C2C[C@H]3[C@@H](CC=C4C[C@@H](O)CC[C@@]43C)[C@@H]2CC[C@]12O[C@@H]1C[C@H](C)CN[C@H]1[C@H]2C [cyclopamine, reference compound]
- Gli1 transcription level [6]: no inhibition
- Ptc1 transcription level [6]: no inhibition

SMILES: C=C[C@@]1(C)CC(=O)[C@]2(O)[C@@]3(C)[C@@H](O)CCC(C)(C)[C@@H]3[C@H](O)[C@H](OC(C)=O)[C@@]2(C)O1 [forskolin, reference compound]
- nuclear accumulation of Gli2FL [1]: inhibited
- Gli3R formation [13]: restored Gli3R formation
